Test results: publication PMC6959550 (Journal of medicinal chemistry, 2017)

What was measured:
TRPV1 [1] = target: T1, TRPV1 (Homo sapiens, UniProt Q8NER1); type: binding; settings: human versus rat TRPV1
TRPV1 [2] = target: T1, TRPV1; experiment: Predicted improvement of specific to nonspecific binding from Kd/Ki and Log P; settings: from Log P values
TRPV1 [3] = target: T1, TRPV1; experiment: Activity type at TRPV1
TRPV1 [4] = target: T1, TRPV1; type: binding; settings: treated versus control
TRPV1 [5] = target: T1, TRPV1; experiment: Time course of binding of 13 to human TRPV1 and its release
How it was run: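 Membranes (~20 μg protein) from CHO cells expressing human TRPV1 were incubated with the tritiated test ligand in DPBS with 0.25 mg/mL BSA at 37 °C for varied times. Alternatively, after 60 min, 50 nM unlabeled reference vanilloid was added for varied times at 37 °C or at 0 °C after chilling. Workup: α1-acid glycoprotein (2 mg/mL stock), 10 min at 0 °C, pelleting, scintillation counting. Values relative to controls; triplicate means.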

T1 sequence (Q8NER1 whole entry): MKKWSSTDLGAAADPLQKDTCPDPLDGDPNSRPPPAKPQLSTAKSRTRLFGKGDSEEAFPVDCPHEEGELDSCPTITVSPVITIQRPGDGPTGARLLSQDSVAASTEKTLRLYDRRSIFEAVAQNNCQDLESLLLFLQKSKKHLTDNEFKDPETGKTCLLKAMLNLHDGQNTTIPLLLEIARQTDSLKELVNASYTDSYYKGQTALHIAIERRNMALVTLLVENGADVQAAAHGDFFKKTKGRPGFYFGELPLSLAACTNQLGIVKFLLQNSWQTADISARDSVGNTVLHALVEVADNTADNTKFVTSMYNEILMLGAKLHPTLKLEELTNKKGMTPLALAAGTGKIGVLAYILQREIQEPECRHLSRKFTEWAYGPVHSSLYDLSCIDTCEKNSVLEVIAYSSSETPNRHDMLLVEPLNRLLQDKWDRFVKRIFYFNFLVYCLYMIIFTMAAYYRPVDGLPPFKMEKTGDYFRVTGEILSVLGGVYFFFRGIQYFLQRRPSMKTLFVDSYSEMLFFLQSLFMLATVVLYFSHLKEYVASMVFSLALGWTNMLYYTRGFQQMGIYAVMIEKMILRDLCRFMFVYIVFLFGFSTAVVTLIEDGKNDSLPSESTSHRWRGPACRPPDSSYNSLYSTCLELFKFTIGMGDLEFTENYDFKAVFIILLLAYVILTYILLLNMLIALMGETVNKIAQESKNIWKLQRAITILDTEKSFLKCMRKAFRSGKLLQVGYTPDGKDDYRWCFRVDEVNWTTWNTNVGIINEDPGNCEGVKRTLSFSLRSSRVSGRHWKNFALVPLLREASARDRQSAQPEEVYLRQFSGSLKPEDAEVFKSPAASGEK

| change of affinity by PMA and cyclosporin A treatment (TRPV1 [4]) | specific binding at 0 °C over the time for assay workup (TRPV1 [5]; 0 °C, after nonradioactive 1 (50 nM)) | time by which specific binding was largely complete (TRPV1 [5]; 37 °C) [min] | time for almost full release of specifically bound ligand (TRPV1 [5]; 37 °C, after nonradioactive 1 (50 nM)) [min] | Compound | human TRPV1 less sensitive (weaker binding) than rat/rodent TRPV1 (TRPV1 [1]) | Improvement over 1 from the formula ((Kd RTX × 10^LogP RTX)/(Ki compound × 10^Log P compound)) (TRPV1 [2]) [fold] | activity (TRPV1 [3]) |
| --- | --- | --- | --- | --- | --- | --- | --- |
| – | – | – | – | C=C(C)[C@]12C[C@@H](C)[C@@]34O[C@](Cc5ccccc5)(O[C@@H]1[C@@H]3C=C(COC(=O)Cc1ccc(O)c(OC)c1)C[C@]1(O)C(=O)C(C)=C[C@@H]41)O2 [compound 1, resiniferatoxin] | approximately 20 fold | 1 | agonist |
| – | – | – | – | CC(C)(C)c1ccc2c(c1)CC[C@H]2NC(=O)Nc1cccc2cnccc12 [A-778317, 1-((R)-5-tert-butyl-indan-1-yl)3-isoquinolin-5-yl-urea] | – | – | antagonist |
| no appreciable change | stable | ≤ 5 | ≤ 2 | [3H]CC1([3H])CCN(c2nc(C(F)(F)F)ccc2CNC(=O)Nc2cccc3c2OCC(=O)N3)CC1 [compound 13, 1-((2-(4-(methyl-[^3H])piperidin-1-yl-4-[^3H])-6-(trifluoromethyl)pyridin-3-yl)methyl)-3-(3-oxo-3,4-dihydro-2H-benzo[b][1,4]oxazin-8-yl)urea] | – | – | – |
| – | – | – | – | CC1CCN(c2nc(C(F)(F)F)ccc2CNC(=O)Nc2cccc3c2OCC(=O)N3)CC1 [compound 12, 1-((2-(4-methylpiperidin-1-yl)-6-(trifluoromethyl)pyridin-3-yl)methyl)-3-(3-oxo-3,4-dihydro-2H-benzo[b][1,4]oxazin-8-yl)urea] | – | 45.6 | antagonist |
